# Source: PubChem BioAssay
# Activity calls are given as the source filed them.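 Rule for the calls, unless noted: active = compounds giving at least 50% inhibition in the cell-based MKP-3 phosphatase rescue imaging test; inactive = the rest.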
# Assays:
# [1] = inhibitors of TNFa-induced NFkB p65 translocation, primary screen, imaging, HUVEC, MLSMR starter and 10KST1 sets (AID 438;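 active = inhibition above 20% together with a positive visual image hit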;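 note: compound added about 3h40 before a 20 min TNFalpha stimulation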;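 for inhibition: signal is the nuclear over cytoplasmic p65 intensity ratio per well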); details: HUVEC TNFa-induced p65 nuclear translocation; cell count: measured here: nuclei count (cytotoxicity indicator), at 2.08 µM; inhibition: at 2 µM, stronger effect = higher value, 0% TNFa-plus-vehicle, 100% no-TNFa wells
# [2] = inhibitors of E-selectin induction by TNFa, primary screen, imaging, HUVEC, immunofluorescence, MLSMR starter and 10KST1 sets (AID 487;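 active = visually confirmed hit in the image check and inhibition above 20%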;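 for inhibition: signal is fraction of cell area covered by stained E-selectin grains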;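 for nuclei count: 100% = median nuclei count of all wells on the same plate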); details: HUVEC TNFalpha-induced E-selectin immunofluorescence imaging, at 2 µM; inhibition: stronger effect = higher value; nuclei count: measured here: cell number, toxicity
# [3] = DUSP6 inhibitors restoring Erk phosphorylation by chemical complementation, primary imaging in DUSP6-transfected HeLa (AID 609); details: HeLa MKP-3 transfected, phospho-Erk imaging KS statistic, at 10 µM, cells stimulated with TPA for 15 min;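 for inhibition: phospho-Erk level distribution per well compared with pooled transfected vehicle control wells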
# [4] = target: Dual specificity protein phosphatase 6 (Homo sapiens) (UniProt Q16828); assay: as above; details: HeLa MKP-3 transfected, phospho-Erk imaging KS statistic; at 10 µM; stronger effect = higher value; cells stimulated with TPA for 15 min
# Chain of Dual specificity protein phosphatase 6 (Homo sapiens) (Q16828 whole entry, looked up): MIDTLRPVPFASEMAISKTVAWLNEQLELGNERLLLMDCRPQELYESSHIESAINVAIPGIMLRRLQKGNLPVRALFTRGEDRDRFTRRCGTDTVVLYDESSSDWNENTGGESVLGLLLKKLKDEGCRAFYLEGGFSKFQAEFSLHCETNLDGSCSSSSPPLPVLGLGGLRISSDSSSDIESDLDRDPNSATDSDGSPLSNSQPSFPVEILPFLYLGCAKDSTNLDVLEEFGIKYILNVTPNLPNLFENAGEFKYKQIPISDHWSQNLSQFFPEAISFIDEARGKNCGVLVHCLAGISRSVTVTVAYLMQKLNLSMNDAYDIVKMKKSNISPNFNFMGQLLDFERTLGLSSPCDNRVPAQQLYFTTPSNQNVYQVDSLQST
# [5] = target: Voltage-gated potassium channel subunit beta-2 (Rattus norvegicus) (UniProt P62483); assay: KvBeta enzyme negative modulators, primary screen, biochemical, NADPH fluorescence (AID 622;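 active = fluorescence slope higher than the sample average by over 3 SD, cut at about -0.22 in these data, passing the limit was not always enough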;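 note: slope of raw intensity against log time taken from 70 to 1610 s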); details: recombinant KvBeta, 4-cyanobenzaldehyde reduction, at 10 µM, stronger effect = higher value
# Chain of Voltage-gated potassium channel subunit beta-2 (Rattus norvegicus) (P62483 whole entry, looked up): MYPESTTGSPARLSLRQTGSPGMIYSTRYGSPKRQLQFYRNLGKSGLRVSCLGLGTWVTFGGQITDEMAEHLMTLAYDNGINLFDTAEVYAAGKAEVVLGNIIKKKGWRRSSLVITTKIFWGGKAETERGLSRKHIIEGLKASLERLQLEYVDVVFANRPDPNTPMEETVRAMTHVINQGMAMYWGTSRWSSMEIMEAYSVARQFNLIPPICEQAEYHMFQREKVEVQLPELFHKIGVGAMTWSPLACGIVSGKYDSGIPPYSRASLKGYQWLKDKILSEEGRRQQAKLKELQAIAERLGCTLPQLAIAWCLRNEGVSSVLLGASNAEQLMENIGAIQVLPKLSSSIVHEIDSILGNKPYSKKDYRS
# [6] = target: Voltage-gated potassium channel subunit beta-2 (Rattus norvegicus) (UniProt P62483); assay: KvBeta positive modulators, primary screen, biochemical, NADPH fluorescence (AID 623;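 active = NADPH fluorescence slope more negative than the mean of all samples by about 3 SD, 99.7% confidence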;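 note: fluorescence intensity change per second fitted from 20 to 320 s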); details: Recombinant KvBeta, NADPH fluorescence decrease slope, 10 min; at 10 µM; stronger effect = lower value
# [7] = target: Alpha-2C adrenergic receptor (Homo sapiens) (UniProt P18825); assay: modulators of alpha2C/GIRK thallium flux, primary screen, cell-based, HEK293 alpha2C/GIRK1/2 (AID 624;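 active = fluorescence slope after compound addition differing from the mean of all screened samples at 99.7% confidence, in either direction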;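 note: slope of fluorescence ratio to pre-addition baseline per second over 15 to 24 s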); details: thallium flux BTC fluorescence, at 10 µM, actives lie on both sides
# Chain of Alpha-2C adrenergic receptor (Homo sapiens) (P18825 whole entry, looked up): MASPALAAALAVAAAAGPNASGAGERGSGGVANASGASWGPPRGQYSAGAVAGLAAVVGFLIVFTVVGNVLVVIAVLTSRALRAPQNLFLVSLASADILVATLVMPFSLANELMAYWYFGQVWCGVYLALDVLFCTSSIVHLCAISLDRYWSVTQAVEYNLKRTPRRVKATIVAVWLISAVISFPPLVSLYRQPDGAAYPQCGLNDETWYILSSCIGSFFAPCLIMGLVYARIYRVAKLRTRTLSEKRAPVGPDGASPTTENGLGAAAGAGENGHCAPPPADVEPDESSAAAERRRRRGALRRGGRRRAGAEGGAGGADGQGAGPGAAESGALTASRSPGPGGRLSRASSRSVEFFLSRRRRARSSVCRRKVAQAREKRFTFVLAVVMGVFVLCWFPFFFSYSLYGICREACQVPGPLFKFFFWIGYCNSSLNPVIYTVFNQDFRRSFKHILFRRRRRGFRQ
# [8] = inhibitors of larval lipid processing in zebrafish, primary screen, whole organism, PED6 fluorescence, gall bladder and intestine (AID 686;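 active = a full or partial loss of lipid-probe fluorescence in the fish gall bladder, intestine or both, judged by eye; inactive = no fluorescence loss, or compound toxic to the fish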;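 note: larvae 5 to 7 days old with five fish per well; signal comes from phospholipase A2 cleavage of quenched PED6 carried via bile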); details: Zebrafish larvae PED6 lipid processing, fluorescence scoring; screened at 20 µM (by protocol)
# In short: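 Incubation: overnight exposure of larvae to compound plus PED6 / Test system: live zebrafish larvae aged 5-7 days, whole organism / Amount: 5 larvae per well / Read-out basis: visual per-well fluorescence inhibition score / Signal: visual fluorescence microscopy scoring of gall bladder, gut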
# [9] = inhibitors of Chlamydomonas gravitaxis, primary screen, whole organism, Chlamydomonas reinhardtii, WT vs cilia-less mutant, absorbance, 96-well (AID 463189;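 active = inhibition at or above 50% relative to wild type and mutant plate controls; inactive = inhibition below 50%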;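 note: 0% = wild type cc124 cells in DMSO and 100% = ciliumless bld1 mutant cells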); details: OD600 absorbance, 2 days, at 10 µM, stronger effect = higher value
# [10] = measured here: cell density z-score
# [11] = measured here: nuclear c-Myc green intensity z-score
# [12] = measured here: nuclear pErk red intensity z-score, stronger effect = higher value
SMILES,cell count [1],inhibition [1],inhibition [2],nuclei count [2] [%],"z-score [3, 10]","z-score [3, 11]","z-score [3, 12]",inhibition [4],fluorescence slope [5],NADPH fluorescence slope [6],slope [7],outcome [8],inhibition [9]
COc1ccc(C=NCCCN2CCOCC2)cc1,638,-9.5% (inactive),-363% (inactive),165,-1.79,-1.02,1.46,-0.159% (inactive),-0.486 (inactive),-8.5e-05 (inactive),0.00493 (inactive),inactive,-6.33% (inactive)
COc1ccc2c(c1)nc(N)n2Cc1ccccc1,570,-4.4% (inactive),15% (inactive),168,2.35,-1.31,1.13,15.8% (inactive),-0.388 (inactive),-2.5e-05 (inactive),0.004 (inactive),inactive,12.8% (inactive)
Cc1nnc2n(Cc3ccccc3)c(=O)c3c4c(sc3n12)CN(Cc1ccccc1)CC4,628,-8.2% (inactive),29.2% (inactive),167,-0.0797,0.579,0.467,-7.28% (inactive),-0.423 (inactive),-5e-05 (inactive),0.00348 (inactive),inactive,31.3% (inactive)
CCOC(=O)c1[nH]c2ccc(Br)cc2c1NC(=O)CCN1CCN(C(=O)OCC)CC1,545,-23.3% (inactive),-94.6% (inactive),158,-0.326,-0.22,-0.0275,-7.86% (inactive),-0.522 (inactive),-4.7e-05 (inactive),0.00482 (inactive),inactive,18.6% (inactive)
Cc1cc(=O)oc(C)c1C(=O)NCCNC(=O)c1c(C)cc(=O)oc1C,496,-5.9% (inactive),-127% (inactive),140,0.642,-0.299,1.3,-14% (inactive),-0.534 (inactive),-3.6e-05 (inactive),0.0046 (inactive),inactive,-8.5% (inactive)
COc1cccc(N2CCN(C3CC(=O)N(c4cccc(Cl)c4)C3=O)CC2)c1 (centres undefined),325,-2.2% (inactive),-62.9% (inactive),80.7,-0.898,1.47,-0.427,3.42% (inactive),-0.43 (inactive),-0.00011 (inactive),0.00471 (inactive),inactive,-11.3% (inactive)
COc1cccc(C2C(C#N)=C(N)Oc3cc(C)[nH]c(=O)c32)c1OC (centres undefined),508,-31.3% (inactive),-89.8% (inactive),158,-0.315,-0.918,-0.838,-2.47% (inactive),-0.524 (inactive),-4.3e-05 (inactive),0.00584 (inactive),inactive,9.96% (inactive)
Cc1[nH]c(=O)[nH]c(=O)c1S(=O)(=O)N1CCCC1,473,-7.5% (inactive),-107% (inactive),116,-1.16,0.0534,0.397,-3.98% (inactive),-0.476 (inactive),-0.000255 (inactive),0.00533 (inactive),inactive,-0.601% (inactive)
O=C(NCCN1CCOCC1)c1cc2n(n1)C(C(F)(F)F)CC(c1ccc(F)cc1)N2 (centres undefined),341,-2.3% (inactive),-22.1% (inactive),104,-1.73,1.46,-0.339,7.48% (inactive),-0.529 (inactive),-9.5e-05 (inactive),0.00574 (inactive),inactive,-15.3% (inactive)
CN(C)CCCN1C(=O)C(O)=C(C(=O)c2cc3ccccc3o2)C1c1ccccc1 (centres undefined),454,2.5% (inactive),-61.8% (inactive),132,-0.256,0.437,-0.536,6.04% (inactive),-0.418 (inactive),-5.3e-05 (inactive),0.00564 (inactive),inactive,-3.04% (inactive)
Nc1nnc(Cc2ccc(Cl)c(Cl)c2)s1,621,2.9% (inactive),33.3% (inactive),174,0.377,1.31,-0.983,-7.86% (inactive),-0.369 (inactive),-3.6e-05 (inactive),0.00535 (inactive),inactive,2.91% (inactive)
O=C(NCc1ccco1)c1ccc(=O)oc1,352,-6% (inactive),-89.9% (inactive),167,0.958,0.118,-1.31,23.4% (inactive),-0.471 (inactive),-0.000178 (inactive),0.00508 (inactive),inactive,2.62% (inactive)
CCOc1ccccc1N1CCN(c2nc3ccccc3nc2C(C#N)C(=O)OC(C)C)CC1 (centres undefined),451,-7.4% (inactive),-161% (inactive),148,-1.19,-0.0935,0.236,-10.1% (inactive),-0.399 (inactive),-2.9e-05 (inactive),0.00483 (inactive),inactive,10.3% (inactive)
